pKi: −log10 of the molar value. Calls of active or inactive are those of the source. No cut-off for these calls is given here. Square brackets hold non-standard residues; d marks the D form. Peptide text beside a SMILES is read from it. Thz = O=C(O)[C@@H]1CSCN1
Columns and labels:
[1] = target: T1, Glutamate NMDA receptor (Rattus norvegicus) (UniProt P35439+Q00959+Q00960+Q00961+Q62645+Q8VHN2+Q9R1M7); test: Displacement of L[3H]glutamate from GluR in rat brain synaptic membrane up to 100 uM; type: cell membranes
How it was run: (§1)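 Competitive radioligand binding to glutamate receptors: displacement of L-[³H]glutamate from rat brain synaptic membranes, with test concentrations up to 100 μM.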

[2] = target: Glutamate NMDA receptor; test: (§2) Displacement of L[3H]glutamate from GluR in rat brain synaptic membrane; type: cell membranes; how it was run: as §1
[3] = target: T1, Glutamate NMDA receptor (Rattus norvegicus); test: as §2; type: cell membranes; how it was run: as §1
[4] = target: T1, Glutamate NMDA receptor (Rattus norvegicus); test: Protection of rat hippocampal neurons from NMDA excitotoxicity; type: functional, tissue-based; settings: Hippocampus
How it was run: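 Neuronal death was induced in cultured rat hippocampal neurons by exposure to NMDA (100 µM), and neuronal survival was scored with test agent present.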

[5] = test system: Hippocampal neurone; test: Protection of rat hippocampal neurons from oxygen-glucose deprivation; type: functional, tissue-based; settings: Hippocampus
How it was run: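 Cultured rat hippocampal neurons were subjected to oxygen-glucose deprivation injury, and neuronal survival was assessed with test agent present.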

[6] = target: T1, Glutamate NMDA receptor (Rattus norvegicus); test: Binding affinity to GluR in rat brain synaptic membranes at 100 uM

SMILES: CCC[C@@]1(C(=O)N[C@@H](CCC(=O)O)C(=O)O)CCCN1C(=O)CN
- Activity [1]: inactive

SMILES: CC1(C)CC[C@H](C(=O)N[C@@H](CCC(=O)O)C(=O)O)N1C(=O)CN
- pKi [2]: 6.48

SMILES: CC1(C)SC[C@@H](C(=O)N[C@@H](CCC(=O)O)C(=O)O)N1C(=O)CN
- Activity [3]: inactive

SMILES: C[C@@]1(C(=O)N[C@@H](CCC(=O)O)C(=O)O)CCCN1C(=O)CN (stereo in doubt; 1) [TROFINETIDE]
- pKi [2]: 4.51

SMILES: NCC(=O)N1CCC[C@]12CCN([C@@H](CCC(=O)O)C(=O)O)C2=O
- Activity [1]: inactive

SMILES: CC1(C)CC[C@@H](C(=O)N[C@@H](CCC(=O)O)C(=O)O)N1C(=O)CN
- pKi [2]: 5.42

SMILES: NCC(=O)N1CCC[C@@H]1C(=O)N[C@@H](CCC(=O)O)C(=O)O
- Activity [4]: Active
- Activity [5]: Active
- Activity [6]: inactive

SMILES: NCC(=O)N1CCC[C@H]1C(=O)N[C@H](CCC(=O)O)C(=O)O
- Activity [4]: Active
- Activity [5]: Active
- Activity [6]: inactive

SMILES: NCC(=O)N1CSC[C@H]1C(=O)N[C@@H](CCC(=O)O)C(=O)O (H-Gly-[Thz]-Glu-OH)
- Activity [3]: inactive
